Test results reported in ChEMBL document CHEMBL3286131, “Design, synthesis and systematic evaluation of cytotoxic 3-heteroarylisoquinolinamines as topoisomerases inhibitors” (Eur J Med Chem, 2014).

Assays:
[1] = system: DU-145; assay: Cytotoxicity against human DU145 cells after 2 days; assay type: functional, cell-based
Outline: (§1)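 Cells seeded at 2-4 × 10^4 per well in medium with 10% FBS and incubated overnight at 37 °C, 5% CO2. Graded compound concentrations added on day 2. CCK-8 reagent added on day 4 for a further 4 h, absorbance read at 450 nm. IC50 from a four-parameter logistic fit; mean ± S.D. of three experiments run in triplicate.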

[2] = system: HeLa; assay: Cell cycle arrest in human HeLa cells assessed as accumulation at G2/M phase phase at 25 uM after 24 hrs using […] by flow cytometry analysis relative to control; assay type: functional
Outline: (§2)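 HeLa cells exposed to graded compound concentrations for 24 h, harvested by centrifugation, PBS-washed twice, fixed overnight on ice in 70% ethanol. Stained with 10 μg/mL propidium iodide plus 0.5 mg/mL RNase and 0.1% Triton X-100 in PBS, 30 min at 37 °C in the dark. Flow cytometry gates: sub-G0/G1, G0/G1, S, G2/M.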

[3] = system: HeLa; assay: Cell cycle arrest in human HeLa cells assessed as accumulation at G2/M phase phase at 10 uM after 24 hrs using ethidium bromide staining by flow cytometry analysis relative to control; assay type: functional; details: in the assay text read “propidium iodide staining” for “ethidium bromide staining”; outline: as §2
[4] = system: HeLa; assay: Cell cycle arrest in human HeLa cells assessed as accumulation at G2/M phase phase at 50 uM after 24 hrs using […] by flow cytometry analysis relative to control; assay type: functional; outline: as §2
[5] = system: HeLa; assay: Cell cycle arrest in human HeLa cells assessed as accumulation at sub-G0/G1 phase at 50 uM after 24 hrs using […] by flow cytometry analysis relative to control; assay type: functional; outline: as §2
[6] = system: HeLa; assay: Cell cycle arrest in human HeLa cells assessed as accumulation at S phase phase at 10 uM after 24 hrs using ethidium bromide staining by flow cytometry analysis relative to control; assay type: functional; details: in the assay text read “propidium iodide staining” for “ethidium bromide staining”; outline: as §2
[7] = system: HeLa; assay: Cell cycle arrest in human HeLa cells assessed as accumulation at G0/G1 phase phase at 50 uM after 24 hrs using […] by flow cytometry analysis relative to control; assay type: functional; outline: as §2
[8] = system: HeLa; assay: Cell cycle arrest in human HeLa cells assessed as accumulation at S phase phase at 50 uM after 24 hrs using […] by flow cytometry analysis relative to control; assay type: functional; outline: as §2
[9] = system: T47D; assay: Cytotoxicity against human T47D cells after 2 days; assay type: functional, cell-based; outline: as §1
[10] = Cytotoxicity against human MCF10A cells after 2 days; assay type: cell-based, MCF-10A; outline: as §1
[11] = system: HeLa; assay: Cell cycle arrest in human HeLa cells assessed as accumulation at G0/G1 phase phase at 25 uM after 24 hrs using […] by flow cytometry analysis relative to control; assay type: functional; outline: as §2
[12] = Cytotoxicity against human HCT15 cells after 2 days; assay type: functional, cell-based, HCT-15; outline: as §1
[13] = system: HeLa; assay: Cell cycle arrest in human HeLa cells assessed as accumulation at S phase phase at 5 uM after 24 hrs using ethidium bromide staining by flow cytometry analysis relative to control; assay type: functional; details: in the assay text read “propidium iodide staining” for “ethidium bromide staining”; outline: as §2
[14] = system: HeLa; assay: Cell cycle arrest in human HeLa cells assessed as accumulation at S phase phase at 25 uM after 24 hrs using […] by flow cytometry analysis relative to control; assay type: functional; outline: as §2
[15] = system: HeLa; assay: Cell cycle arrest in human HeLa cells assessed as accumulation at G0/G1 phase phase at 10 uM after 24 hrs using ethidium bromide staining by flow cytometry analysis relative to control; assay type: functional; details: in the assay text read “propidium iodide staining” for “ethidium bromide staining”; outline: as §2
[16] = system: HeLa; assay: Cell cycle arrest in human HeLa cells assessed as accumulation at sub-G0/G1 phase at 10 uM after 24 hrs using ethidium bromide staining by flow cytometry analysis relative to control; assay type: functional; details: in the assay text read “propidium iodide staining” for “ethidium bromide staining”; outline: as §2
[17] = system: HeLa; assay: Cell cycle arrest in human HeLa cells assessed as accumulation at sub-G0/G1 phase at 25 uM after 24 hrs using […] by flow cytometry analysis relative to control; assay type: functional; outline: as §2
[18] = system: HeLa; assay: Cell cycle arrest in human HeLa cells assessed as accumulation at G2/M phase phase at 5 uM after 24 hrs using ethidium bromide staining by flow cytometry analysis relative to control; assay type: functional; details: in the assay text read “propidium iodide staining” for “ethidium bromide staining”; outline: as §2
[19] = system: HeLa; assay: Cell cycle arrest in human HeLa cells assessed as accumulation at G0/G1 phase phase at 5 uM after 24 hrs using ethidium bromide staining by flow cytometry analysis relative to control; assay type: functional; details: in the assay text read “propidium iodide staining” for “ethidium bromide staining”; outline: as §2

Row | SMILES | IC50 ([1]; du-145) | Activity [2] | Activity [3] | Activity [4] | Activity [5] | Activity [6] | Activity [7] | Activity [8] | IC50 ([9]; t47d) | IC50 ([10]; mcf-10a) | Activity [11] | IC50 ([12]; hct-15) | Activity [13] | Activity [14] | Activity [15] | Activity [16] | Activity [17] | Activity [18] | Activity [19] | IC50 ([1]; Homo sapiens, DU-145, 48 h) | further results
1 | c1csc(-c2cc3ccccc3c(N3CCNCC3)n2)c1 | 17.6 µM | 14.88% | 16.57% | 0.72% | 90.21% | 12.03% | 4.52% | 1.16% | 9.53 µM | 44.1 µM | 67.7% | 1.25 µM | 13.11% | 8.71% | 61.34% | 1.85% | 1.77% | 16.28% | 59.83% |  | 
2 | Cl.c1csc(-c2cc3ccccc3c(N3CCNCC3)n2)c1 | 8.25 µM | 1.23% | 15.05% | 0.02% | 99.58% | 7.13% | 0.18% | 0.04% | 4.51 µM | 18.1 µM | 7.25% | 5.45 µM | 12.7% | 1.85% | 67.99% | 3.57% | 85.1% | 16.24% | 60.31% |  | 
3 | Nc1nc(-c2cccs2)cc2ccccc12 |  | 47.68% | 41.79% | 59.85% | 13.66% | 8.2% | 5.04% | 9.56% | 7.93 µM |  | 11.6% | 1.2 µM | 9.04% | 11.29% | 21.33% | 17.43% | 18.03% | 28.48% | 44.93% | > 50 µM | IC50 ([10]; Homo sapiens, MCF-10A, 48 h): > 50 µM
4 | CCN1CCN(c2nc(-c3cccs3)cc3cc(C)ccc23)CC1 |  | 13.75% | 18.01% | 0.22% | 96.49% | 13.41% | 2.37% | 0.47% | 8.45 µM | 33.9 µM | 63.92% |  | 9.77% | 13.57% | 58.48% | 2.63% | 3.17% | 17.4% | 65.61% | 17.2 µM | IC50 ([12]; Homo sapiens, HCT-15, 48 h): 2.41 µM
5 | Cc1ccc2c(N3CCNCC3)nc(-c3cccs3)cc2c1.Cl | 11.7 µM | 0.27% | 0.58% | 0% | 98.87% | 1.6% | 0.57% | 0.17% |  | 8.18 µM | 1.64% |  | 13.49% | 0.67% | 6.13% | 86.88% | 96.03% | 12.75% | 59.04% |  | IC50 ([9]; Homo sapiens, T47D, 48 h): 7.57 µM; IC50 ([12]; Homo sapiens, HCT-15, 48 h): 0.94 µM
6 | Cc1ccc2c(N3CCNCC3)nc(-c3cccs3)cc2c1 |  | 0.22% | 0.23% | 0.04% | 97.06% | 0.64% | 1.4% | 0.35% | 8.74 µM |  | 1.89% | 1.31 µM | 11.25% | 0.5% | 3.24% | 92.31% | 96% | 11.58% | 62.69% | 8.31 µM | IC50 ([10]; Homo sapiens, MCF-10A, 48 h): 7.25 µM
7 | Cl.Nc1nc(-c2cccs2)cc2ccccc12 |  | 11.42% | 13.67% | 22.37% | 6.54% | 9.55% | 52.6% | 10.09% | 17.5 µM |  | 56.01% | 24.4 µM | 7.76% | 13.82% | 64.43% | 6.6% | 5.22% | 16.08% | 63.67% |  | 
8 | CCN1CCN(c2nc(-c3cccs3)cc3ccccc23)CC1 | > 50 µM | 19.68% | 17.28% | 11.7% | 3.97% | 9.46% | 71.23% | 7.96% | 17.4 µM | 49 µM | 55.62% |  | 10.47% | 13.4% | 66.35% | 2.08% | 3.77% | 14.89% | 65.03% |  | IC50 ([12]; Homo sapiens, HCT-15, 48 h): 7.42 µM
9 | CCN1CCN(c2nc(-c3cccs3)cc3ccccc23)CC1.Cl |  | 15.75% | 20% | 3.46% | 54.68% | 12.88% | 31.74% | 6.9% | 8.08 µM | 23.8 µM | 54.43% | 9.29 µM | 9.99% | 18.42% | 57.14% | 2.59% | 2.67% | 15.9% | 68.51% | 46.6 µM | 
